ZTA counter = counter-screen for EBNA-1 inhibitors: inhibitors of Epstein-Barr virus ZTA. inhibition, % at 11 µM. P03206. ZTA-DNA binding, fluorescence polarization. 320,000 compounds, 0.15% hits; in the data active means inhibition above about 33%
Target sequence (P03206 whole entry, looked up): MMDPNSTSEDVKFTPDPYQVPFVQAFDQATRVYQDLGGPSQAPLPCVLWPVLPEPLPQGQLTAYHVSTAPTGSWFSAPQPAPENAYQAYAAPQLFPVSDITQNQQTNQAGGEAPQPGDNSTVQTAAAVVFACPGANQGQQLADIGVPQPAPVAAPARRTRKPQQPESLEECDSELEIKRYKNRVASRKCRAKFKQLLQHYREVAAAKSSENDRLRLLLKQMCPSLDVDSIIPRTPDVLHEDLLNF
NS3 helicase inh = blocks Hepatitis C virus NS3 helicase unwinding. NS3 helicase DNA unwinding, Cy5 molecular beacon fluorescence. inhibition, % at 10.9 µM. 290,000 compounds, 0.56% hits. AID 1800;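 active means inhibition above the mean of all tested compounds plus 3 SD, set per campaign, cut at about 35% in these data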;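 further: 0% = DMSO wells and 100% = thioflavine S control wells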
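Compound dosing – single dose, 10.9 µM nominal final, DMSO 0.8% final · System – NS3 helicase fragment of HCV · Buffer or medium – MOPS pH 6.5, MgCl2, DTT, Tween20, BSA · Signal – Cy5 beacon fluorescence read at start and 1 h · Also added – annealed dual-labelled DNA beacon duplex, ATP-started · Schedule – 1 h at 25 °C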
MLLE-PAM2 inh = blocks PAM2 peptide binding to the PABP1 MLLE domain; GST-MLLE / FITC-PAM2 fluorescence polarization; inhibition, % at 20 µM; P11940; 360,000 compounds, 0.36% hits; in the data active means inhibition above about 35%, passing the limit was not always enough;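 further: plate controls were DMSO wells with GST-MLLE for no effect and wells lacking GST-MLLE protein for full effect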
eIF4H inh = inhibitors of RNA binding by human eIF4H; Q15056; eIF4H fluorescence polarization binding assay; inhibition, % at 35 µM; 290,000 compounds, 0.94% hits; AID 2012;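 further: calls also rest on retests at 20 µM and on dose response follow-up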
EBNA-1 inhibitor = blocks EBNA-1 binding to DNA | AID 1950 | EBNA-1 DNA binding, fluorescence polarization | inhibition, % at 14.8 µM | 300,000 compounds, 0.34% hits; in the data active means inhibition above about 28%
PABP FP inh = blocks human PABP binding to poly(A) RNA; P11940; fluorescence polarization; inhibition, % at 35 µM; 290,000 compounds, 1% hits;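 further: calls also rest on retests at 20 µM and on dose response follow-up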
* marks the source's active call; other numbers are inactive results; ? = inconclusive; . = not tested or not shown; + = active, no number. Only some compounds are listed: those with a hit (about 2.1% of all), similar ones and a draw of the others. Unless noted, how the calls were made is not given here.

SMILES	ZTA counter	NS3 helicase inh	MLLE-PAM2 inh	eIF4H inh	EBNA-1 inhibitor	PABP FP inh
Cc1cc(C)c2nc(-c3ccccn3)cc(C(=O)NCc3ccco3)c2c1	15	19	1	48*	0	82*
O=C(Nc1ccc(F)cc1)Nc1ccc([N+](=O)[O-])cn1	3	19	8	3.0*	9	75*
CCC(=O)Nc1ccc(NC(=O)CSc2nc3c(c(=O)n(C)c(=O)n3C)n2CC)cc1	3	-2	-4	-4	1	-2
C[C@@H](NC(=O)/C(C#N)=C/c1ccc(O)c(O)c1)c1ccccc1	4	.	-26	.	-3	.
O=C(O)c1ccc(O)c(N2C(=O)Nc3ccccc3N2O)c1	9	-3	-10	53*	6	6.5*
CC1CCc2sc(C(=O)NCc3ccccn3)cc2C1 (stereo not given)	1	.	-1	.	2	.
COc1cccc(/C=C2/C(=O)NN(c3ccccc3)C2=O)c1	.	24	17	-6	.	2
Cc1cc(-c2ccco2)c(C#N)c2nc3ccccc3n12	12	21	16	88*	2	88*
COc1ccc(N2Cc3cccc(C(=O)NC(C)CCc4ccco4)c3C2=O)cc1 (stereo not given)	-7	23	-19	88*	6	36*
O=c1cc(O)n(C2CCCCCC2)c(=O)[nH]1	-15	1	-33	56	1	17*
COc1cccc(CNC(=O)CCNC(=O)C2CCN(S(=O)(=O)c3ccc(F)cc3)CC2)c1	1	-8	-11	.	-2	.
Cc1cnc(C(=O)Nc2ccc(S(=O)(=O)NCC(C)C)cc2)cn1	-8	3	-10	-6	4	-2
O=C(O)CSc1cc(C(=O)c2cc(F)ccc2O)cn2c(=O)c3c(-c4ccccc4)csc3nc12	24	23	-18	50*	15	30
CCCn1c(CCNC(=O)c2cccs2)nc2ccccc21	-17	7	9	-11	-6	-5
CC1CCCN(c2nc3ccccc3nc2C(C#N)S(=O)(=O)c2ccccc2)C1 (stereo not given)	18	15	61	?	10	?
O=C(COC(=O)/C=C/c1ccco1)Nc1ncc(Cl)cc1Cl	0	17	5	79*	9	59*
CCCCc1c(O)nc(SCC(=O)Nc2cccc3ccccc23)n(-c2ccccc2OC)c1=O	15	-14	41*	-3	-3	7
Cc1ccc([N+](=O)[O-])cc1S(=O)(=O)Nc1ccc(O)c(Sc2ncn[nH]2)c1	3	2	41*	2	7	4
COc1ccc(S(=O)(=O)C(C#N)c2nc3ccccc3nc2N2CCC(C)CC2)cc1 (stereo not given)	-3	.	.	64*	-10	108*
COc1ccccc1NC(=O)c1ccccc1SCC(=O)N1CCCC1	.	.	-3	.	.	.
Cc1ncc(C[n+]2csc(CCOC(=O)C34CC5CC(CC(C5)C3)C4)c2C)c(N)n1	4	-4	27	19	11	29
O=C(OCC(=O)N1CCCCCC1)c1cccc(Cl)c1	3	.	-1	.	.	.
CS(=O)(=O)NCCSc1cc(C(F)(F)F)nc2ccccc12	2	-3	0	64*	3	84*
COc1ccc(N(CCN2C(=O)c3ccccc3C2=O)C(=O)c2cccc([N+](=O)[O-])c2)cc1	-15	-23	-9	+	-13	72*
CNc1ccc(Br)cc(C(=O)/C=C/c2cccc(OC)c2OC)c1=O	9	32	-43	23	5	-6
SMILES	ZTA counter	NS3 helicase inh	MLLE-PAM2 inh	eIF4H inh	EBNA-1 inhibitor	PABP FP inh
Fc1cccc(-c2csc(-c3ccno3)n2)c1	2	-6	31	-3	11	5
Oc1ccc(N=Cc2ccc(OCc3ccccc3)cc2)cc1	-9	21	15	95*	-1	58*
CC(=O)Nc1ccc(S(=O)(=O)NNC(=O)c2ccc(S(=O)(=O)N3CCCCC3)cc2)cc1	2	7	-2	-5	-3	4
C#CCOCCOCCOCCNc1nc(N2CCN(C(=O)CCCCCCCCCCNC(=O)[C@H](CO)n3cc(CCCSC)nn3)CC2)nc(N2CCN(C(=O)CCCCCCCCCCNC(=O)[C@H](CCCCN)n3cc(C[C@@H](C)CC)nn3)CC2)n1	11	.	.	.	0	.
O=C1C(Nc2ccccc2)=C(N2CCCCC2)C(=O)c2ccccc21	-5	4	25	4	0	-2
O=[N+]([O-])C(/C=C(\Cl)[N+](=O)[O-])=C1N(Cc2ccc(Cl)nc2)CCN1Cc1ccc(Cl)nc1	4	4	-82	?	-7	36*
O=C1NC(=S)S/C1=C\C=C\c1ccc([N+](=O)[O-])o1	.	21	3	95*	.	91*
